Assays:
[1] = Metabolic stability in human liver microsome after 45 mins by mass spectroscopy; type: ADME; settings: liver microsomes, read-out: Stability
In short: (§1)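 Compound incubated with human or mouse liver microsomes at 37 °C for 45 min. Percent compound remaining was measured by mass spectrometry.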

[2] = Metabolic stability in mouse liver microsome after 45 mins by mass spectroscopy; type: ADME; settings: liver microsomes, read-out: Stability; in short: as §1
[3] = AUC in ICR mouse at 27.3 mg/kg, po; type: ADME, organism-based; parameters: dose 27.3 mg/kg, route oral; settings: plasma
In short: (§2)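 Single oral dose of 27.3 mg kg^-1, given as HCl salt formulation, to male ICR mice (n = 2). AUC, Cmax and Tmax were derived from plasma concentration–time data.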

[4] = Tmax in ICR mouse at 27.3 mg/kg, po; type: ADME, organism-based; parameters: dose 27.3 mg/kg, route oral; settings: in vivo; in short: as §2
[5] = Cmax in ICR mouse at 27.3 mg/kg, po; type: ADME, organism-based; parameters: dose 27.3 mg/kg, route oral; settings: in vivo; in short: as §2

remaining at 0.75 h [1] [%] | remaining at 0.75 h [2] [%] | AUC [3] [ng·h/mL] | Tmax [4] [h] | Cmax [5] [ng/mL] | Compound
26.5 | 1.5 | – | – | – | O=C(NCCc1cccnc1Cl)c1ccnc2[nH]c(-c3ccoc3)nc12
36.5 | 28.9 | – | – | – | Cc1ccncc1NC(=O)c1ccnc2[nH]c(N3CCC(c4ccccc4)C3)nc12 (centres undefined)
– | – | 645 | 0.5 | 496 | COc1ccc(-c2nc3c(C(=O)Nc4cnccc4C)ccnc3[nH]2)cc1.Cl
71 | 87 | – | – | – | COc1ccncc1NC(=O)c1ccnc2[nH]c(-c3ccc(F)cc3)nc12
13 | 0.8 | – | – | – | CS(=O)(=O)Nc1ccc(CCNC(=O)c2ccnc3[nH]c(-c4ccc(F)cc4)nc23)cc1
4 | 6.6 | – | – | – | COc1cccc(-c2nc3c(C(=O)Nc4cnccc4C)ccnc3[nH]2)c1
13.3 | 1.6 | – | – | – | CN(C)S(=O)(=O)Nc1ccc(CCNC(=O)c2ccnc3[nH]c(-c4ccsc4)nc23)cc1
86.6 | 70.2 | – | – | – | CS(=O)(=O)Nc1ccc(CCNC(=O)c2ccnc3[nH]c(-c4ccc(Cl)cc4)nc23)cc1
9.4 | 2.9 | – | – | – | O=C(NCCc1ccc(F)nc1)c1ccnc2nc(-c3ccc(F)cc3)[nH]c12
12.1 | 11.1 | – | – | – | O=C(NCCc1cccc(O)c1)c1ccnc2[nH]c(-c3ccc(F)cc3)nc12
33.3 | 47.4 | – | – | – | Cc1ccc(NC(=O)c2ccnc3[nH]c(-c4ccc(F)cc4)nc23)cn1
– | – | 545 | 1 | 228 | COc1ccncc1NC(=O)c1ccnc2[nH]c(-c3ccc(F)cc3)nc12.Cl
7.4 | 1 | – | – | – | CN(C)S(=O)(=O)Nc1ccc(CCNC(=O)c2ccnc3[nH]c(-c4ccc(F)cc4)nc23)cc1
– | – | 39 | – | – | Cc1ccncc1NC(=O)c1ccnc2[nH]c(N3CCC(c4ccccc4)C3)nc12.Cl (centres undefined)
– | 70 | – | – | – | O=C(Nc1cccnc1)c1ccnc2[nH]c(-c3ccc(F)cc3)nc12
51.4 | 56.8 | – | – | – | COc1ccc(-c2nc3c(C(=O)Nc4cnccc4C)ccnc3[nH]2)cc1
23.8 | 6.4 | – | – | – | CCOc1ccncc1NC(=O)c1ccnc2[nH]c(-c3cccc(OC)c3)nc12
– | – | 27 | – | – | COc1ccncc1NC(=O)c1ccnc2[nH]c(-c3cccc(Cl)c3)nc12.Cl
36.5 | 46.7 | – | – | – | COc1ccncc1NC(=O)c1ccnc2[nH]c(-c3cccc(Cl)c3)nc12
– | – | 2400 | 3 | 843 | Cc1ccc(NC(=O)c2ccnc3[nH]c(-c4ccc(F)cc4)nc23)cn1.Cl
96 | 27 | – | – | – | COc1ccncc1NC(=O)c1ccnc2nc(-c3ccncc3)[nH]c12
38 | 36 | – | – | – | CCOc1ccncc1NC(=O)c1ccnc2[nH]c(-c3ccc(F)cc3)nc12
25.7 | 4.2 | – | – | – | O=C(NCCCc1ccc(Cl)nc1)c1ccnc2[nH]c(-c3ccc(F)cc3)nc12
36.8 | 2.2 | – | – | – | CS(=O)(=O)Nc1ccc(CCNC(=O)c2ccnc3[nH]c(-c4cccs4)nc23)cc1
47 | 5.2 | – | – | – | CS(=O)(=O)Nc1ccc(CCNC(=O)c2ccnc3[nH]c(-c4ccoc4)nc23)cc1
0 | 0 | – | – | – | CCN(CC)c1ccc(-c2nc3c(C(=O)Nc4cnccc4C)ccnc3[nH]2)cc1
6.5 | 6.3 | – | – | – | CCOc1ccncc1NC(=O)c1ccnc2[nH]c(-c3cccnc3)nc12

Reference: ChEMBL document CHEMBL2046366, “Design, synthesis and biological evaluation of novel imidazopyridines as potential antidiabetic GSK3β inhibitors” (Bioorg Med Chem Lett, 2012)
